Here are results for six molecules from ChEMBL document CHEMBL3227917, “Structure-activity relationships of dimeric Catharanthus alkaloids. 2. Experimental antitumor activities of N-substituted deacetylvinblastine amide (vindesine) sulfates” (J Med Chem, 1979).

Data set [1] is described as follows: Antitumor activity against mouse Ridgway osteogenic sarcoma allografted in AKR mouse assessed as tumor growth inhibition at 0.10 mg/kg, ip administered daily for 8 to 10 days compound treatment commenced 8 days after tumor implantation. The class given is functional. The note with it: route intraperitoneal, read-out: TGI.
Data set [2] relates to Mus musculus. Nature of the data set: Toxicity in AKR mouse allografted with mouse Ridgway osteogenic sarcoma assessed as lethality at 0.40 mg/kg, ip administered daily for 8 to 10 days compound treatment commenced 8 days after tumor implantation. Set-up: dose 0.4 mg/kg, route intraperitoneal. Format: organism-based. The note with it: in vivo, 0.4 mg/kg. Put shortly:
(§1)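 Tumor-bearing mice given sulfate salts ip daily for 8–10 days; values are the average of one or more tests. Toxic means lethal to ≥5 of 10 animals per group.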

Data set [3] can be described thus: Antitumor activity against mouse Gardner lymphosarcoma allografted in C3H mouse assessed as tumor growth inhibition at 0.20 mg/kg, ip administered daily for 8 to 10 days. The note with it: route intraperitoneal, read-out: TGI. Format: functional. Put shortly: (§2)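 Gardner lymphosarcoma in C3H mice; sulfate salts unless noted, given ip daily for 8–10 days, treatment starting 8 days after tumor implantation. Tumor growth inhibition scored as –, 0–25%; +, 26–50%; ++, 51–75%; +++, 76–100%; T, lethal to ≥5 of 10 animals per group. Average of one or more tests.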

In data set [4] the test system is Mus musculus. Briefly: Toxicity in AKR mouse allografted with mouse Ridgway osteogenic sarcoma assessed as lethality at 0.20 mg/kg, ip administered daily for 8 to 10 days compound treatment commenced 8 days after tumor implantation. Set-up: dose 0.2 mg/kg, route intraperitoneal. The settings on record: in vivo, 0.2 mg/kg. Format: organism-based. Summed up:
as §1

Data set [5] in a line: Antitumor activity against mouse Gardner lymphosarcoma allografted in C3H mouse assessed as tumor growth inhibition at 0.10 mg/kg, ip administered daily for 8 to 10 days. Format: functional. The settings on record: route intraperitoneal, read-out: TGI. Put shortly: as §2
The test system of data set [6] is Mus musculus. Briefly: Toxicity in C3H mouse allografted with mouse Gardner lymphosarcoma assessed as lethality at 0.40 mg/kg, ip administered daily for 8 to 10 days. The class given is organism-based. Set-up: dose 0.4 mg/kg, route intraperitoneal. The note with it: in vivo, 0.4 mg/kg. Put shortly: as §1
The nature of data set [7]: Antitumor activity against mouse Gardner lymphosarcoma allografted in C3H mouse assessed as tumor growth inhibition at 0.30 mg/kg, ip administered daily for 8 to 10 days. Format: functional. The settings on record: route intraperitoneal, read-out: TGI. Put shortly: as §2
Data set [8] can be described thus: Antitumor activity against mouse Ridgway osteogenic sarcoma allografted in AKR mouse assessed as tumor growth inhibition at 0.20 mg/kg, ip administered daily for 8 to 10 days compound treatment commenced 8 days after tumor implantation. Format: functional. The note with it: route intraperitoneal, read-out: TGI.
Data set [9] can be described thus: Antitumor activity against mouse Gardner lymphosarcoma allografted in C3H mouse assessed as tumor growth inhibition at 0.40 mg/kg, ip administered daily for 8 to 10 days. The note with it: route intraperitoneal, read-out: TGI. Format: functional. Put shortly: as §2
Data set [10] can be described thus: Antitumor activity against mouse Ridgway osteogenic sarcoma allografted in AKR mouse assessed as tumor growth inhibition at 0.40 mg/kg, ip administered daily for 8 to 10 days compound treatment commenced 8 days after tumor implantation. The class given is functional. The settings on record: route intraperitoneal, read-out: TGI.
The subject of data set [11] is Mus musculus. Nature of the data set: Toxicity in C3H mouse allografted with mouse Gardner lymphosarcoma assessed as lethality at 0.30 mg/kg, ip administered daily for 8 to 10 days. The settings on record: in vivo, 0.3 mg/kg. Set-up: dose 0.3 mg/kg, route intraperitoneal. The class given is organism-based. Summed up: as §1
Data set [12] in a line: Antitumor activity against mouse Ridgway osteogenic sarcoma allografted in AKR mouse assessed as tumor growth inhibition at 0.30 mg/kg, ip administered daily for 8 to 10 days compound treatment commenced 8 days after tumor implantation. Format: functional. The note with it: route intraperitoneal, read-out: TGI.
The nature of data set [13]: Antitumor activity against mouse Gardner lymphosarcoma allografted in C3H mouse assessed as tumor growth inhibition at 0.05 mg/kg, ip administered daily for 8 to 10 days. The settings on record: route intraperitoneal, read-out: TGI. Format: functional. Put shortly:
as §2

For the molecule `CCNC(=O)[C@@]1(O)[C@H](O)[C@]2(CC)C=CCN3CC[C@@]4(c5cc([C@@]6(C(=O)OC)C[C@@H]7CN(CCc8c6[nH]c6ccccc86)C[C@](O)(CC)C7)c(OC)cc5N(C)[C@@H]14)[C@@H]32.O=S(=O)(O)O`, the inhibition in vivo at 0.1 mg/kg in data set [1] and in [5] was 0% in each case. The Activity result in data set [2], in data set [4] and in data set [6] was “Toxic” throughout. In addition, the inhibition in vivo at 0.2 mg/kg in data set [3] amounted to 76%.

For the molecule `CC[C@]1(O)C[C@H]2CN(CCc3c([nH]c4ccccc34)[C@@](C(=O)OC)(c3cc4c(cc3OC)N(C)[C@H]3[C@@](O)(C(=O)NCc5ccccc5)[C@H](O)[C@]5(CC)C=CCN6CC[C@]43[C@@H]65)C2)C1`, the inhibition in vivo at 0.1 mg/kg in data set [1] stood at 0%. Moreover, the inhibition in vivo at 0.3 mg/kg in [7] amounted to 0%. Also, the figures for the inhibition in vivo at 0.2 mg/kg in data set [3] and in [8] were 26% and 0%, respectively. Moreover, the inhibition in vivo at 0.4 mg/kg in data set [9] worked out at 0%; in data set [10], 76%.

With `CC[C@]1(O)C[C@H]2CN(CCc3c([nH]c4ccccc34)[C@@](C(=O)OC)(c3cc4c(cc3OC)N(C)[C@H]3[C@@](O)(C(=O)N(C)C)[C@H](O)[C@]5(CC)C=CCN6CC[C@]43[C@@H]65)C2)C1.O=S(=O)(O)O`, the inhibition in vivo at 0.1 mg/kg in [1] came out at 0%. Also, the Activity entry in [2], in data set [4], in data set [6] and in data set [11] was “Toxic” throughout. For the same molecule, the inhibition in vivo at 0.2 mg/kg in data set [3] stood at 26%.

Consider `CC[C@]1(O)C[C@H]2CN(CCc3c([nH]c4ccccc34)[C@@](C(=O)OC)(c3cc4c(cc3OC)N(C)[C@H]3[C@@](O)(C(=O)NCC#N)[C@H](O)[C@]5(CC)C=CCN6CC[C@]43[C@@H]65)C2)C1.O=S(=O)(O)O`, for which the inhibition in vivo at 0.1 mg/kg in [1] and in data set [5] was 0% each time. Besides, the inhibition in vivo at 0.2 mg/kg in data set [3] worked out at 76%. Moreover, the inhibition in vivo at 0.3 mg/kg in [12] is 26%. Besides, in [11], the Activity entry is “Toxic”.

As to `CC[C@]1(O)C[C@H]2CN(CCc3c([nH]c4ccccc34)[C@@](C(=O)OC)(c3cc4c(cc3OC)N(C)[C@H]3[C@@](O)(C(=O)NCCOC(C)=O)[C@H](O)[C@]5(CC)C=CCN6CC[C@]43[C@@H]65)C2)C1.O=S(=O)(O)O`, the Activity entry in [2] and in data set [6] was “Toxic” in each case. For the same molecule, the inhibition in vivo at 0.2 mg/kg in data set [3] and in [8] was 76% each time. The inhibition in vivo at 0.1 mg/kg in data set [5] was 51%. In [13], the inhibition in vivo at 0.05 mg/kg amounted to 26%.

In the case of `CCCC(=O)OCCNC(=O)[C@@]1(O)[C@H](O)[C@]2(CC)C=CCN3CC[C@@]4(c5cc([C@@]6(C(=O)OC)C[C@@H]7CN(CCc8c6[nH]c6ccccc86)C[C@](O)(CC)C7)c(OC)cc5N(C)[C@@H]14)[C@@H]32.O=S(=O)(O)O`, the Activity entry in [2] and in data set [6] was “Toxic” throughout. Also, the inhibition in vivo at 0.2 mg/kg in data set [3] and in data set [8] was 76% in each case. Moreover, in data set [5], the inhibition in vivo at 0.1 mg/kg came out at 51%. In addition, the inhibition in vivo at 0.05 mg/kg in data set [13] came to 0%.
